Assay results taken from ChEMBL document CHEMBL1144782, “Isoindolo[2,1-a]quinoxaline derivatives, novel potent antitumor agents with dual inhibition of tubulin polymerization and topoisomerase I” (2008).

Legend:
NCI-H23 = assay: Antitumor activity against human NCI-H23 cells; format: functional
Procedure, shortened: (§1)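 Run by the NCI in its in vitro disease-oriented screen of about 60 human tumour cell lines. For each line it reports pGI50 (50% net growth inhibition), pTGI (total growth inhibition) and pLC50 (50% net cell death), each as –log molar concentration. Where an effect was not reached within the tested range, the highest tested concentration was used.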

NCI-H522 = assay: Antitumor activity against human NCI-H522 cells; format: functional; procedure, shortened: as §1
HCT-116 = assay: Antitumor activity against human HCT116 cells; format: functional; procedure, shortened: as §1
HCT-15 = assay: Antitumor activity against human HCT15 cells; format: functional; procedure, shortened: as §1
HT-29 = assay: Antitumor activity against human HT29 cells; format: functional; procedure, shortened: as §1
KM12 = assay: Antitumor activity against human KM12 cells; format: functional; procedure, shortened: as §1
SW-620 = assay: Antitumor activity against human SW620 cells; format: functional
Procedure, shortened: (§2)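 NCI 60-cell-line screen. Parameters were GI50 (50% net growth inhibition), TGI and LC50, each reported as –log molar concentration. Where an effect was not reached within the tested range, the highest tested concentration was used in the calculation.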

SF-268 [1] = assay: Antitumor activity against human SF268 cells; format: functional; procedure, shortened: as §1
SF-295 = assay: Antitumor activity against human SF295 cells; format: functional; procedure, shortened: as §1
U-251 = assay: Antitumor activity against human U251 cells; format: functional; procedure, shortened: as §2
LOX IMVI = assay: Antitumor activity against human LOXIMVI cells; format: functional; procedure, shortened: as §1
M14 = assay: Antitumor activity against human M14 cells; format: functional; procedure, shortened: as §1
SK-MEL-2 = assay: Antitumor activity against human SKMEL2 cells; format: functional; procedure, shortened: as §1
UACC-62 = assay: Antitumor activity against human UACC62 cells; format: functional; procedure, shortened: as §2
OVCAR-4 = assay: Antitumor activity against human OVCAR4 cells; format: functional; procedure, shortened: as §1
OVCAR-8 = assay: Antitumor activity against human OVCAR8 cells; format: functional; procedure, shortened: as §1
SK-OV-3 = assay: Antitumor activity against human SKOV3 cells; format: functional; procedure, shortened: as §1
786-0 = assay: Antitumor activity against human 786-0 cells; format: functional; procedure, shortened: as §1
A498 = assay: Antitumor activity against human A498 cells; format: functional; procedure, shortened: as §1
ACHN = assay: Antitumor activity against human ACHN cells; format: functional; procedure, shortened: as §1
CAKI-1 = assay: Antitumor activity against human CAKI1 cells; format: functional; procedure, shortened: as §1
RXF 393 = assay: Antitumor activity against human RXF393 cells; format: functional; procedure, shortened: as §1
Tubulin (Sus scrofa) = Tubulin (Sus scrofa) (UniProt P02554+P02550); assay: Inhibition of pig brain tubulin polymerization
BT-549 = assay: Antitumor activity against human BT549 cells; format: functional; procedure, shortened: as §1
MCF7 [2] = assay: Cell viability against human MCF7 cells at 10 uM; format: functional
SF-268 [3] = assay: Cell viability against human SF268 cells at 10 uM; format: functional
RPMI-8226 = assay: Antitumor activity against human RPMI8226 cells; format: functional; procedure, shortened: as §1
SR = assay: Antitumor activity against human SR cells; format: functional; procedure, shortened: as §2
A549 = assay: Antitumor activity against human A549 cells; format: functional; procedure, shortened: as §1
EKVX = assay: Antitumor activity against human EKVX cells; format: functional; procedure, shortened: as §1
HOP-62 = assay: Antitumor activity against human HOP62 cells; format: functional; procedure, shortened: as §1
TK-10 = assay: Antitumor activity against human TK10 cells; format: functional; procedure, shortened: as §2
PC-3 = assay: Antitumor activity against human PC3 cells; format: functional; procedure, shortened: as §1
MCF7 [4] = assay: Antitumor activity against human MCF7 cells; format: functional; procedure, shortened: as §1
NCI/ADR-RES = assay: Antitumor activity against human NCI/ADR-RES cells; format: functional; procedure, shortened: as §1
[5] = Antitumor activity against human […] cells; format: functional; procedure, shortened: as §1
Hs-578T = assay: Antitumor activity against human HS578T cells; format: functional; procedure, shortened: as §1
T47D = assay: Antitumor activity against human T47D cells; format: functional; procedure, shortened: as §2
MCF7 [6] = assay: Growth inhibition of human MCF7 cells after 72 hrs by MTT assay; format: functional; conditions: MCF7, 72 h
Procedure, shortened: (§3)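 Growth inhibition by MTT after 72 h incubation. Resistant sublines: LoVoDoxo and MCF-7 MDR were kept in 0.1 µg/mL doxorubicin; CEMVbl-100 was selected against vinblastine. GI50 given as mean ± SEM of three independent experiments. Resistance index is resistant-line GI50 over parental GI50.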

MCF7 [7] = assay: Resistance index, Ratio of GI50 for human multidrug-resistant MCF7 cells to GI50 for human MCF7 cells; format: functional; procedure, shortened: as §3
CCRF-CEM = assay: Growth inhibition of human CEM cells after 72 hrs by MTT assay; format: functional; procedure, shortened: as §3
[8] = read-out: Log LC50 (the source's name) (converted)

Chain of Tubulin (Sus scrofa) (P02550 whole entry, looked up): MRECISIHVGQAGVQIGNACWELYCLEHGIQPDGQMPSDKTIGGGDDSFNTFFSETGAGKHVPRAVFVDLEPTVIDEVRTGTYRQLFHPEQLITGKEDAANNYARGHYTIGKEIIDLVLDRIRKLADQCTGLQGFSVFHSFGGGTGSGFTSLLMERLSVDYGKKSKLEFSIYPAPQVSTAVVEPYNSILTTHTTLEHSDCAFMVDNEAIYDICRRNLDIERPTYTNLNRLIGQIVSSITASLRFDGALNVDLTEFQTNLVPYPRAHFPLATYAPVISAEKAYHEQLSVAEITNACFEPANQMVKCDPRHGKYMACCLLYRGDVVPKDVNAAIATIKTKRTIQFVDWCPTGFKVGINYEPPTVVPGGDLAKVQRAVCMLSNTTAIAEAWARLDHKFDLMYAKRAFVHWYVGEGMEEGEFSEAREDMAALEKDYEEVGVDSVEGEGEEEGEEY
Chain of Tubulin (Sus scrofa) (P02554 whole entry, looked up): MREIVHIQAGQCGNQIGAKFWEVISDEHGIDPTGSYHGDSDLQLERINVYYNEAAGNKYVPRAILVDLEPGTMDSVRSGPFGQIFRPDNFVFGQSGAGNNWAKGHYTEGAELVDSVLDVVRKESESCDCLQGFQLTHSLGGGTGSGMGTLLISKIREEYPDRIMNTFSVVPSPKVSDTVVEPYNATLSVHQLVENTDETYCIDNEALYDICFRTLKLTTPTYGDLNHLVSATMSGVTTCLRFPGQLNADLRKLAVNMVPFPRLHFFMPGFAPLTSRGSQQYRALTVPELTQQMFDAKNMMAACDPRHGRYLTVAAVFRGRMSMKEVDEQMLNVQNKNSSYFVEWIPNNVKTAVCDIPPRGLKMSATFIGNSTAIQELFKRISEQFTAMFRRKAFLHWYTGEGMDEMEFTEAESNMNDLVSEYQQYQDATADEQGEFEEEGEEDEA

Cc1cc2[nH]c(=O)c3c4ccccc4cn3c2cc1C gave a GI50 (NCI-H23) of 14.8 µM, an LC50 (50% net cell kill) (NCI-H23) of 69.2 µM and a TGI (NCI-H23; read-out: pTGI (converted)) of 32.4 µM. The GI50 (NCI-H522) was 14.5 µM, the CC50 (NCI-H522; [8]) was 66.1 µM and the TGI (NCI-H522; read-out: pTGI (converted)) was 30.9 µM. For the same compound, the GI50 (HCT-116) was 1.58 µM, the LC50 (HCT-116) was 6.17 µM and the TGI (HCT-116; read-out: pTGI (converted)) was 3.09 µM. The GI50 (HCT-15) was 6.17 µM, the CC50 (HCT-15; [8]) was 61.7 µM and the TGI (HCT-15; read-out: pTGI (converted)) was 21.9 µM. For the same compound, the GI50 (HT-29) was 6.03 µM, the LC50 (HT-29) was over 100 µM and the TGI (HT-29; read-out: pTGI (converted)) was over 100 µM. The GI50 (KM12) was 7.08 µM, the LC50 (50% net cell death) (KM12) was 52.5 µM and the TGI (KM12; read-out: pTGI (converted)) was 21.4 µM. For the same compound, the GI50 (SW-620) was 3.8 µM, the CC50 (SW-620; [8]) was over 100 µM and the TGI (SW-620; read-out: pTGI (converted)) was 33.1 µM. It also gave a GI50 (SF-268 [1]) of 15.5 µM, a CC50 (SF-268 [1]; [8]) of 69.2 µM and a TGI (SF-268 [1]; read-out: pTGI (converted)) of 32.4 µM. It also gave a GI50 (SF-295) of 12.3 µM, a CC50 (SF-295; [8]) of 66.1 µM and a TGI (SF-295; read-out: pTGI (converted)) of 28.2 µM. It also gave a GI50 (U-251) of 4.07 µM, a CC50 (U-251; [8]) of 47.9 µM and a TGI (U-251; read-out: pTGI (converted)) of 14.1 µM. It also gave a GI50 (LOX IMVI) of 2.04 µM, an LC50 (50% net cell kill) (LOX IMVI) of 7.94 µM and a TGI (LOX IMVI; read-out: pTGI (converted)) of 3.98 µM. For the same compound, the GI50 (M14) was 13.5 µM, the CC50 (M14; [8]) was 52.5 µM and the TGI (M14; read-out: pTGI (converted)) was 26.9 µM. The GI50 (SK-MEL-2) was 18.2 µM, the LC50 (SK-MEL-2) was 66.1 µM and the TGI (SK-MEL-2; read-out: pTGI (converted)) was 34.7 µM. It also gave a GI50 (UACC-62) of 16.6 µM, an LC50 (UACC-62) of 60.3 µM and a TGI (UACC-62; read-out: pTGI (converted)) of 31.6 µM. The GI50 (OVCAR-4) was 13.5 µM, the LC50 (50% net cell kill) (OVCAR-4) was 56.2 µM and the TGI (OVCAR-4; read-out: pTGI (converted)) was 27.5 µM. For the same compound, the GI50 (OVCAR-8) was 7.08 µM, the LC50 (50% net cell death) (OVCAR-8) was 81.3 µM and the TGI (OVCAR-8; read-out: pTGI (converted)) was 25.7 µM. For the same compound, the GI50 (SK-OV-3) was 18.2 µM, the LC50 (50% net cell kill) (SK-OV-3) was 64.6 µM and the TGI (SK-OV-3; read-out: pTGI (converted)) was 34.7 µM. It also gave a GI50 (786-0) of 10.7 µM, a CC50 (786-0; [8]) of 47.9 µM and a TGI (786-0; read-out: pTGI (converted)) of 22.9 µM. It also gave a GI50 (A498) of 21.4 µM, a CC50 (A498; [8]) of 72.4 µM and a TGI (A498; read-out: pTGI (converted)) of 39.8 µM. It also gave a GI50 (ACHN) of 10.2 µM, an LC50 (50% net cell kill) (ACHN) of 53.7 µM and a TGI (ACHN; read-out: pTGI (converted)) of 23.4 µM. It also gave a GI50 (CAKI-1) of 5.37 µM, an LC50 (CAKI-1) of 49 µM and a TGI (CAKI-1; read-out: pTGI (converted)) of 17.8 µM. For the same compound, the GI50 (RXF 393) was 12 µM, the CC50 (RXF 393; [8]) was 63.1 µM and the TGI (RXF 393; read-out: pTGI (converted)) was 27.5 µM. It also gave an Activity (Tubulin (Sus scrofa)) of over 10 µM, a GI50 (BT-549) of 19.5 µM and an LC50 (50% net cell kill) (BT-549) of 85.1 µM. The TGI (BT-549; read-out: pTGI (converted)) was 40.7 µM, the Activity (MCF7 [2]) was 0% and the Activity (SF-268 [3]) was 0%. For the same compound, the GI50 (RPMI-8226) was 6.76 µM, the CC50 (RPMI-8226; [8]) was over 100 µM and the TGI (RPMI-8226; read-out: pTGI (converted)) was 29.5 µM. It also gave a GI50 (SR) of 2.57 µM, an LC50 (SR) of 49 µM and a TGI (SR; read-out: pTGI (converted)) of 5.75 µM. For the same compound, the GI50 (A549) was 14.8 µM, the CC50 (A549; [8]) was 95.5 µM and the TGI (A549; read-out: pTGI (converted)) was 38 µM. It also gave a GI50 (EKVX) of 13.5 µM, an LC50 (50% net cell kill) (EKVX) of 75.9 µM and a TGI (EKVX; read-out: pTGI (converted)) of 31.6 µM. It also gave a GI50 (HOP-62) of 2.69 µM, an LC50 (50% net cell death) (HOP-62) of 28.8 µM and a TGI (HOP-62; read-out: pTGI (converted)) of 8.13 µM. It also gave a GI50 (TK-10) of 20 µM, a CC50 (TK-10; [8]) of 58.9 µM and a TGI (TK-10; read-out: pTGI (converted)) of 33.9 µM. It also gave a GI50 (PC-3) of 12 µM, an LC50 (50% net cell death) (PC-3) of 53.7 µM and a TGI (PC-3; read-out: pTGI (converted)) of 25.7 µM. The GI50 (MCF7 [4]) was 11.7 µM, the LC50 (50% net cell kill) (MCF7 [4]) was over 100 µM and the TGI (MCF7 [4]; read-out: pTGI (converted)) was over 100 µM. For the same compound, the GI50 (NCI/ADR-RES) was 13.5 µM, the LC50 (NCI/ADR-RES) was 74.1 µM and the TGI (NCI/ADR-RES; read-out: pTGI (converted)) was 31.6 µM. For the same compound, the GI50 [5] was 8.32 µM, the LC50 [5] was 60.3 µM and the TGI ([5]; read-out: pTGI (converted)) was 23.4 µM. The GI50 (Hs-578T) was 25.1 µM, the CC50 (Hs-578T; [8]) was over 100 µM and the TGI (Hs-578T; read-out: pTGI (converted)) was 60.3 µM. It also gave a GI50 (T47D) of 15.5 µM, an LC50 (T47D) of over 100 µM and a TGI (T47D; read-out: pTGI (converted)) of 50.1 µM. For the same compound, the GI50 (MCF7 [6]) was 5.1 µM, the RatioGI50 (MCF7 [7]) was 1.8 and the GI50 (CCRF-CEM) was 15.5 µM.
